The source made the active and inactive calls.
Experiments:
[1] = Acute toxicity in ICR mouse assessed as survival at 250 mg/kg, ip measured on day 14; type: organism-based; settings: in vivo
Procedure, shortened: (§1)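 Female ICR mice, 10 per group, single intraperitoneal injection at 488.3, 390.6, 312.5, 250 or 200 mg/kg, or vehicle control. Survival, eating, drinking, body weight and activity were monitored for up to 14 days after dosing. MTD was defined as the highest dose giving no drug-related moribund state or death, with temporary body-weight loss within 20%. LD50 was calculated from mortality.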

Mus musculus [2] = assay: Acute toxicity in ICR mouse assessed as effect on body weight at 200 mg/kg, ip measured up to 14 days post dose; type: organism-based; settings: in vivo, 336 h; procedure, shortened: as §1
HCT-116 [3] = assay: Antiproliferative activity against human HCT116 cells after 72 hrs by MTT assay; type: functional, cell-based; settings: HCT-116, 72 h
Procedure, shortened: (§2)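 Cells in DMEM with 10% FBS, 10^4 cells/mL, adhered overnight at 37 °C, 5% CO2. Treated in triplicate with a range of concentrations for 72 h. MTT (5 mg/mL solution) added for the last 4 h, formazan dissolved in DMSO, absorbance read at 570 nm. IC50 calculated from percent inhibition. Mean ± SD of three independent experiments.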

SMMC-7721 [4] = assay: Potency index, ratio of 5-FU IC50 to compound IC50 for human SMMC7721 cells; type: functional
SMMC-7721 [5] = assay: Antitumor activity against human SMMC7721 cells xenografted in BALB/c mouse assessed as tumor growth inhibition at 30 mg/kg, ip measured after 19 days relative to control; type: functional; settings: SMMC-7721, ip, 456 h, read-out: TGI
Procedure, shortened: (§3)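 Female BALB/c nude mice, 5-6 weeks old, inoculated subcutaneously with 10^6 SMMC-7721 cells. At 50-100 mm³ tumours, mice were randomized to ip compound (15 or 30 mg/kg), ADM (15 mg/kg) or vehicle, n = 6 per group. Caliper volume ½(L×W²) measured every 3 days to day 19, with body weight monitored. Tumours excised and weighed at the end.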

Mus musculus [6] = assay: Acute toxicity in ICR mouse assessed as mouse mortality level at 200 to 488.3 mg/kg, ip measured at 1 to 4 hrs post dose; type: organism-based; settings: in vivo; procedure, shortened: as §1
[7] = Acute toxicity in ICR mouse assessed as survival at 488.3 mg/kg, ip measured on day 14; type: organism-based; settings: in vivo; procedure, shortened: as §1
SMMC-7721 [8] = assay: Induction of apoptosis in human SMMC7721 cells assessed as increase in cleaved PARP expression at 0.2 to 3.2 uM after 72 hrs by Western blot analysis relative to control; type: functional, cell-based
Procedure, shortened: (§4)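 Sub-confluent SMMC-7721 cells treated with vehicle, compound or ADM at indicated concentrations for 72 h. Lysed on ice in NP-40/deoxycholate/SDS buffer with PMSF and leupeptin. Up to 50 µg protein run on SDS-PAGE, transferred to PVDF and probed with specific antibodies; ECL detection. Bands quantified by densitometry relative to β-actin, mean ± SD of three experiments.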

Mus musculus [9] = assay: Acute toxicity in ICR mouse assessed as effect on eating behaviour at 200 mg/kg, ip measured up to 14 days post dose; type: organism-based; settings: in vivo, 336 h; procedure, shortened: as §1
Mus musculus [10] = assay: Toxicity in BALB/c mouse xenografted with human SMMC7721 cells assessed as effect on body weight at 15 to 30 mg/kg, ip measured after 19 days; type: organism-based; settings: in vivo, 456 h; procedure, shortened: as §3
SMMC-7721 [11] = assay: Induction of apoptosis in human SMMC7721 cells assessed as increase in cleaved caspase-3 expression at 3.2 uM after 72 hrs by Western blot analysis relative to control; type: functional, cell-based; procedure, shortened: as §4
Mus musculus [12] = assay: Acute toxicity in ICR mouse assessed as mouse mortality level at 312.5 mg/kg, ip measured on day 3 post dose; type: organism-based; settings: in vivo; procedure, shortened: as §1
SMMC-7721 [13] = assay: Induction of apoptosis in human SMMC7721 cells assessed as apoptotic cells at 0.8 uM after 72 hrs by FITC-Annexin-V/7AAD/propidium iodide staining based flow cytometry relative to control; type: functional
Procedure, shortened: (§5)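 SMMC-7721 cells cultured overnight, then treated in triplicate with 0.2, 0.8 or 3.2 μM, vehicle, or ADM (3.2 μM) for 72 h. Stained with annexin V and PI (methods section: APC-annexin V/7-AAD) for 15 min at room temperature. Mean ± SD of three independent experiments.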

[14] = Acute toxicity in ICR mouse assessed as survival at 312.5 mg/kg, ip measured on day 14; type: organism-based; settings: in vivo; procedure, shortened: as §1
SMMC-7721 [15] = assay: Antitumor activity against human SMMC7721 cells xenografted in ip dosed BALB/c mouse assessed as tumor growth inhibition measured every 3 days up to 19 days post dose; type: functional, organism-based; procedure, shortened: as §3
Mus musculus [16] = assay: Acute toxicity in ICR mouse assessed as mouse mortality level at 200 to 312.5 mg/kg, ip measured on day 5 to 14 post dose; type: organism-based; settings: in vivo; procedure, shortened: as §1
SGC-7901 [17] = assay: Antiproliferative activity against human SGC7901 cells after 72 hrs by MTT assay; type: functional, cell-based; settings: SGC-7901, 72 h; procedure, shortened: as §2
[18] = biological target: Cellular tumor antigen p53 (Homo sapiens) (UniProt P04637); assay: Induction of p53 phosphorylation at Ser15 in human SMMC7721 cells after 72 hrs by Western blot analysis; type: cell-based
Chain of Cellular tumor antigen p53 (Homo sapiens) (P04637 whole entry, looked up): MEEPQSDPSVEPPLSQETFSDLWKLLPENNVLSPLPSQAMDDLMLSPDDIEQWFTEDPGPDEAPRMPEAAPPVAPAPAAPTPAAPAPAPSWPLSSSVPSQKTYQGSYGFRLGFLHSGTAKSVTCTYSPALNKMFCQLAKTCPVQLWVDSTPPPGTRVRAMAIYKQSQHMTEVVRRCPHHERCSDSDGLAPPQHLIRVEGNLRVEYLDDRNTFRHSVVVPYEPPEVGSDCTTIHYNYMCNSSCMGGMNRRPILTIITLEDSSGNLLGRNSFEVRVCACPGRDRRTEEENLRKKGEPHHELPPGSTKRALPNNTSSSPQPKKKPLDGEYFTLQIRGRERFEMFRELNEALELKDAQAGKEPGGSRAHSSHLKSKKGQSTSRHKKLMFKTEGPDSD
Procedure, shortened: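 SMMC-7721 cells treated with vehicle, compound at 0.2, 0.8 or 3.2 μM, or ADM for 72 h. Lysates immunoblotted for H2AX pS139, p-p53 (Ser15), total p53 and β-actin, with ECL detection. Signals quantified by densitometry relative to β-actin, mean ± SD of three experiments.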

SMMC-7721 [19] = assay: Induction of apoptosis in human SMMC7721 cells assessed as increase in cleaved PARP expression at 3.2 uM after 72 hrs by Western blot analysis relative to control; type: functional, cell-based; procedure, shortened: as §4
L02 = assay: Cytotoxicity against human LO2 cells assessed as reduction in cell survival at 0.2 to 5 uM after 72 hrs by MTT assay; type: cell-based; settings: l02, 72 h
Procedure, shortened: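 LO2 normal liver cells in DMEM with 10% FBS, plated at 10^4 cells/mL, adhered overnight. Exposed to graded concentrations for 72 h alongside SMMC-7721. MTT added for the last 4 h, formazan dissolved in DMSO, A570 read. Percent inhibition, mean ± SD of three independent experiments.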

SGC-7901 [20] = assay: Potency index, ratio of ADM IC50 to compound IC50 for human SGC7901 cells; type: functional
HCT-116 [21] = assay: Potency index, ratio of 5-FU IC50 to compound IC50 for human HCT116 cells; type: functional
SMMC-7721 [22] = assay: Induction of apoptosis in human SMMC7721 cells assessed as increase in cleaved caspase-3 expression at 0.2 to 3.2 uM after 72 hrs by Western blot analysis relative to control; type: functional, cell-based; procedure, shortened: as §4
HCT-116 [23] = assay: Potency index, ratio of ADM IC50 to compound IC50 for human HCT116 cells; type: functional
[24] = Acute toxicity in ICR mouse assessed as survival at 390.6 mg/kg, ip measured on day 14; type: organism-based; settings: in vivo; procedure, shortened: as §1
SMMC-7721 [25] = assay: Potency index, ratio of ADM IC50 to compound IC50 for human SMMC7721 cells; type: functional
SMMC-7721 [26] = assay: Induction of apoptosis in human SMMC7721 cells assessed as apoptotic cells at 0.2 uM after 72 hrs by FITC-Annexin-V/7AAD/propidium iodide staining based flow cytometry relative to control; type: functional; procedure, shortened: as §5
SMMC-7721 [27] = assay: Induction of apoptosis in human SMMC7721 cells assessed as reduction in Bcl2 expression after 72 hrs by Western blot analysis; type: functional, cell-based; procedure, shortened: as §4

COc1ccc(Oc2c(/C=N\OCc3c(Cl)c(-c4ccc(Cl)cc4)nn3C)c(C)nn2C)cc1
survival at 14 day [1]: 70% | Activity (Mus musculus [2]): Non-Toxic | IC50 (HCT-116 [3]): 1260 nM | Ratio IC50 (SMMC-7721 [4]): 17 - 50 | inhibition in vivo at 30 mg/kg (SMMC-7721 [5]): 65.3% | Activity (Mus musculus [6]): Non-Toxic | survival at 14 day [7]: 10% | Activity (SMMC-7721 [8]): Active | Activity (Mus musculus [9]): Non-Toxic | Activity (Mus musculus [10]): Non-Toxic | Activity (SMMC-7721 [11]): Active | Activity (Mus musculus [12]): Non-Toxic | Activity (SMMC-7721 [13]): 49.2% | survival at 14 day [14]: 60% | TGI (SMMC-7721 [15]): Dose-dependent effect | Activity (Mus musculus [16]): Non-Toxic | IC50 (SGC-7901 [17]): 2010 nM | Activity [18]: Dose-dependent effect | Activity (SMMC-7721 [19]): Active | Activity (L02): Non-Toxic | Ratio IC50 (SGC-7901 [20]): 2 - 3 | Ratio IC50 (HCT-116 [21]): 17 - 50 | Activity (SMMC-7721 [22]): Active | Ratio IC50 (HCT-116 [23]): 2 - 3 | survival at 14 day [24]: 40% | Ratio IC50 (SMMC-7721 [25]): 2 - 3 | Activity (SMMC-7721 [26]): 29.6% | Activity (SMMC-7721 [27]): Dose-dependent effect
